Residue numbers refer to the chain shown, from its start.
Assays:
RGS17-RH [1] = target: T1, RGS17-RH (Homo sapiens, UniProt Q9UGC6); assay: Differential scanning fluorimetry; type: binding; conditions: 1 mM fragment, 10 μM RGS17-RH
T1 sequence (Q9UGC6 72-206): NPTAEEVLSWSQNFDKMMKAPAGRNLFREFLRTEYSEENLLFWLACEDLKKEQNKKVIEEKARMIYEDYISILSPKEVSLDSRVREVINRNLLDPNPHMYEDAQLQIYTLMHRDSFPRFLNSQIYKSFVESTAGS
Summary of the method: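 10 μM RGS17-RH was incubated 30 min at ambient temperature with 1 mM fragment or DMSO control. 2X Sypro Orange was then added, and fluorescence was recorded from 20 to 80 °C. Tm was calculated from the melt curves. Mean of n=3 ± S.E.M.; one-way ANOVA with multiple comparisons.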

[2] = target: T2, RGS17-RH GAP activity towards Gαi1 (R178M, A326S) (Homo sapiens, UniProt Q9UGC6); assay: Malachite green GAP activity assay; type: biochemical; conditions: 1 mM fragment, 4.5 μM RGS17-RH
T2 sequence (Q9UGC6 72-206): T1 sequence (Q9UGC6 72-206)
Summary of the method: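 Free phosphate from GTP hydrolysis was detected colorimetrically with malachite green. Final concentrations were 300 μM GTP, 4.5 μM tag-free RGS17-RH and 1 mM fragment. Mean of n=3 independent experiments ± SEM.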

RGS4-RH = target: T3, RGS4-RH (Homo sapiens, UniProt P49798); assay: 1H-15N HSQC NMR binding to RGS4-RH; conditions: 1H-15N HSQC with RGS4-RH
T3 sequence (P49798 51-179): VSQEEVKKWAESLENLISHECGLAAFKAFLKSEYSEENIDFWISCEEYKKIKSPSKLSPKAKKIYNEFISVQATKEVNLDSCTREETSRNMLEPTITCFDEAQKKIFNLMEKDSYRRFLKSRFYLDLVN
Summary of the method: (§1)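 ¹⁵N-labelled RH domains (wild-type RGS4, or RGS17 with the C117S point mutation) were expressed in E. coli BL21-CodonPlus(DE3)-RIPL in M9 medium with 1 g/L ¹⁵NH₄Cl. The His₆ tag was removed with TEV protease, and protein was purified by Ni-IMAC and size exclusion. ¹H-¹⁵N HSQC spectra were recorded with fragment at 1 mM in 1% DMSO and overlaid on 1% DMSO control spectra.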

RGS17-RH [3] = target: T1, RGS17-RH; assay: 1H-15N HSQC NMR fragment titration, chemical shift perturbation KD; type: binding; conditions: calculated from KD and number of heavy atoms
Summary of the method: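 100 μM ¹⁵N-RGS17-RH was titrated with fragment from 100 μM up to its solubility limit (generally 2–10 mM) in phosphate buffer, pH 7.6, and ¹H-¹⁵N HSQC spectra were recorded. CSP was taken as the distance between control and treated peak centres. Per-residue KD came from a quadratic binding fit and was averaged over residues. LE = (−2.3039·R·T/HA)·log(KD).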

RGS17-RH C117S = target: T4, RGS17-RH C117S (Homo sapiens, UniProt Q9UGC6, C117S); assay: 1H-15N HSQC NMR binding to RGS17-RH C117S mutant; conditions: 1H-15N HSQC with RGS17-RH C117S mutant
T4 sequence (Q9UGC6 72-206 C117S): T1 sequence (Q9UGC6 72-206) with C46S
Summary of the method: as §1

RGS17-RH [4] = target: T1, RGS17-RH; assay: DACM cysteine labeling of RGS17-RH after pre-incubation; type: biochemical; conditions: 10-fold molar excess compound (20 μM) over 2 μM RGS17-RH, 30 min pre-incubation
Summary of the method: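 RGS17-RH, or buffer alone, was pre-incubated 30 min at ambient temperature with compound (final 2 μM protein, 20 μM compound; NEM as comparator). The buffer was 20 mM K₂HPO₄, 100 mM NaCl, 2 mM NaN₃, pH 7.6. DACM was then added, and fluorescence (ex 385/em 440 nm) was read for 1,000 s. Slopes were normalised to no-protein (0%) and protein without compound (100%). Mean of n=3 ± S.D.; one-way ANOVA.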

RGS4 Binding (RGS4-RH)	L.E. (ligand efficiency) (RGS17-RH [3])	RGS C117S Binding (RGS17-RH C117S)	Compound	effect on melting temperature of RGS17-RH (in words) (RGS17-RH [1])	further results
Yes	0.31	Yes	Oc1ccc(Sc2ccc(O)cc2)cc1 [Fragment 4]	melting temperature could not be accurately determined	inhibition of RGS17-RH GAP activity ([2]; 300 μM GTP): ~20%
–	0.23	–	CSc1cc(-c2ccc(F)cc2)[nH]n1 [Fragment 5]	–	RGS4 Binding (RGS4-RH; listed as 5): No; RGS4 Binding (RGS4-RH; listed as fragment 5): did not bind; RGS C117S Binding (RGS17-RH C117S; listed as 5): No; RGS C117S Binding (RGS17-RH C117S; listed as fragment 5): did not bind
Yes	0.25	Yes	OCCCCn1cnc2cc(Cl)c(Cl)cc21 [Fragment 6]	not statistically significant	inhibition of RGS17-RH GAP activity (in words) ([2]; one-way ANOVA): lack of appreciable RGS17-RH GAP inhibition
Yes	0.25	Yes	OCCCCCOc1ccc(Cl)cc1 [Fragment 7]	–	–
–	–	–	CCN1C(=O)C=CC1=O [N-ethyl maleimide (NEM), N-ethyl maleimide, reference compound]	–	DACM labeling of RGS17-RH after pre-incubation (RGS17-RH [4]): decreased DACM labeling

Reference: PMC8546901 (Chembiochem : a European journal of chemical biology, 2021)
